Assay results taken from ChEMBL document CHEMBL1144747, “(Phenylpiperazinyl-butyl)oxindoles as selective 5-HT7 receptor antagonists” (J Med Chem, 2008).

Experiments:
[1] = target: T1, 5-hydroxytryptamine receptor 7 (Homo sapiens, UniProt P34969); assay: Displacement of [3H]LSD from human recombinant 5HT7 receptor expressed in CHO cells; format: cell-based; conditions: read-out: Ki
In short: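 Cloned human 5-HT7 receptor from CHO cells, labelled with [3H]LSD; nonspecific binding with 25 µM clozapine. Stopped by filtration on PEI-soaked GF/C filters, then scintillation counting. Ki from two displacement curves of nine concentrations each, run in triplicate.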

[2] = target: T2, 5-hydroxytryptamine receptor 1A (Rattus norvegicus) (UniProt P19327); assay: Displacement of [3H]8-OH-DPAT from 5HT1A receptor in rat frontal cortex membrane at 0.1 uM; format: cell membranes
T2 sequence (whole entry): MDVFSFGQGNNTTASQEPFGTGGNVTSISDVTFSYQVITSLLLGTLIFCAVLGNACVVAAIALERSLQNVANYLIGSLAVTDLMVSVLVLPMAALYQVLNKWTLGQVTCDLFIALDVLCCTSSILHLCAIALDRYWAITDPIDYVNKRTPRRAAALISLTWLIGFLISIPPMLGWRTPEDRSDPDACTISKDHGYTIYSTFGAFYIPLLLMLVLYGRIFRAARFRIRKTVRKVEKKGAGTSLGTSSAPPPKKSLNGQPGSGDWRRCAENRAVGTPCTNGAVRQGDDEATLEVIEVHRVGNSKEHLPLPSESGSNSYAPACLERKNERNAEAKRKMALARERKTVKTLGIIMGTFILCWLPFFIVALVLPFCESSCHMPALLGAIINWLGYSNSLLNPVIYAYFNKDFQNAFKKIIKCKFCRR
In short: (§1)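 Rat tissue homogenized in 50 mM Tris-HCl pH 7.7, washed by repeated 40000g spins with a 10 min 37 °C incubation. Buffer: Tris-HCl, 6.66 mM CaCl2, 16.66 µM pargyline, 0.166% ascorbate. Labelled with 1.5 nM [3H]8-OH-DPAT, 45 min at 25 °C; nonspecific with 10 µM 5-HT. GF/B filtration, then scintillation counting; percent inhibition.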

[3] = test system: Rattus norvegicus; assay: Anxiolytic activity in ip dosed Wistar rat assessed as number of punished licks for 5 mins by conflict drinking test; format: functional; conditions: read-out: MED
In short: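 Modified Vogel test in male Wistar rats, 160–180 g, water-deprived 48 h and fasted 24 h. Dosed ip 30 min before test. After a 30 s free-drinking period, 600 µA, 0.6 s shocks came through the spout every 20 licks over 5 min. Punished licks counted; minimal effective dose reported.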

[4] = test system: Mus musculus; assay: Anxiolytic activity in ip dosed NMRI mouse assessed as behavioral activity for 5 mins by light dark assay; format: functional; conditions: read-out: MED
In short: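 Male NMRI mice, 25–33 g, kept in a dark room and dosed ip 30 min before test, then placed in the centre of the lit area. Over 5 min, time in each area, transitions, and horizontal and vertical activity were recorded. Minimal effective dose by one-way ANOVA with Duncan's test.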

[5] = target: T3, 5-hydroxytryptamine receptor 1A (Rattus norvegicus, UniProt P19327); assay: Inhibition of 5HT1A receptor in rat frontal cortex membrane; format: cell membranes; in short: as §1
T3 sequence (P19327 whole entry): T2 sequence (whole entry)

[6] = target: 5-hydroxytryptamine receptor 2A (Homo sapiens, UniProt P28223); assay: Inhibition of 5HT2A receptor
[7] = target: T4, 5-hydroxytryptamine receptor 2C (Homo sapiens, UniProt P28335); assay: Inhibition of 5HT2C receptor
T4 sequence (P28335 whole entry): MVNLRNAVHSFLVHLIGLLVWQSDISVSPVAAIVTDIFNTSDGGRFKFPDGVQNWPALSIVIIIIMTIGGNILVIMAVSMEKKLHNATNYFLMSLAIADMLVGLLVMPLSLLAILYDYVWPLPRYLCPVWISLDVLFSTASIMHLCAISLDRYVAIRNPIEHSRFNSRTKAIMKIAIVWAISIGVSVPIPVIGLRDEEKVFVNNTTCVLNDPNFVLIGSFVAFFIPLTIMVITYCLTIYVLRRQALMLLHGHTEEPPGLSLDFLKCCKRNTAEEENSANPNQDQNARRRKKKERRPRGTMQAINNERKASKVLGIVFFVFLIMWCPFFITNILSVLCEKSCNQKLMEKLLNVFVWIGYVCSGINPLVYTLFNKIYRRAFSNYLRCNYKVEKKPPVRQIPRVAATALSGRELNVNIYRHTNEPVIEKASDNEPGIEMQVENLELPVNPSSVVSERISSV

[8] = target: 5-hydroxytryptamine receptor 6 (Homo sapiens, UniProt P50406); assay: Inhibition of 5HT6 receptor
[9] = target: T5, Alpha-1A adrenergic receptor (Homo sapiens, UniProt P35348); assay: Inhibition of adrenergic alpha-1 receptor
T5 sequence (P35348 whole entry): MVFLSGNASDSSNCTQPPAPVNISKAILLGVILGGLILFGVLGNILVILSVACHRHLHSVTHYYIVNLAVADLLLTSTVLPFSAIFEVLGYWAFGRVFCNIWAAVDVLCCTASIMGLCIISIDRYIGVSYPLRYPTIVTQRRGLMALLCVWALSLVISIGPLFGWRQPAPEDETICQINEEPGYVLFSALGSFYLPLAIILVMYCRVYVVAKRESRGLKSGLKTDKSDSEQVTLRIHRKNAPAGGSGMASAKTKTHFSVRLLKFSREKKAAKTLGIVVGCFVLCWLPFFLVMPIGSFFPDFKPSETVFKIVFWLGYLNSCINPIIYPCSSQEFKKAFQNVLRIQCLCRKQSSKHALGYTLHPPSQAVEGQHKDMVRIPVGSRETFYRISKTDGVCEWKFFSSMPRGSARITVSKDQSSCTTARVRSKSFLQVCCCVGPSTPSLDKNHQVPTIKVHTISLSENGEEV

[10] = target: D(1A) dopamine receptor (Homo sapiens, UniProt P21728); assay: Inhibition of dopamine D1 receptor
[11] = target: D(2) dopamine receptor (Homo sapiens, UniProt P14416); assay: Inhibition of dopamine D2 receptor
[12] = target: T1, 5-hydroxytryptamine receptor 7; assay: Antagonist activity at human 5HT7A receptor expressed in CHO cells assessed as inhibition of […]-induced cAMP elevation at 10 nM administered before […] challenge; format: functional, cell-based; set-up: scale not given: the % may be the effect or the level left
In short: (§2)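 CHO cells stably expressing human 5-HT7A, cultured in F12:DMEM with 5% FCS, seeded 24 h ahead. Compounds from 1 mM DMSO stock (final DMSO 0.1%) preincubated 10 min, then 20 min with 10 nM 5-CT at 37 °C. Cells lysed, cAMP by EIA, normalized to BCA protein. The 5-CT-induced level is taken as 100%; six independent experiments.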

[13] = target: T1, 5-hydroxytryptamine receptor 7; assay: Antagonist activity at human 5HT7A receptor expressed in CHO cells assessed as inhibition of […]-induced cAMP elevation at 1 uM; format: functional, cell-based; set-up: scale not given: the % may be the effect or the level left; in short: as §2
[14] = target: T2, 5-hydroxytryptamine receptor 1A (Rattus norvegicus); assay: Displacement of [3H]8-OH-DPAT from 5HT1A receptor in rat frontal cortex membrane at 10 nM; format: cell membranes; in short: as §1
[15] = Oral bioavailability in rat; format: ADME, organism-based; conditions: in vivo

Chain of 5-hydroxytryptamine receptor 2A (P28223 whole entry): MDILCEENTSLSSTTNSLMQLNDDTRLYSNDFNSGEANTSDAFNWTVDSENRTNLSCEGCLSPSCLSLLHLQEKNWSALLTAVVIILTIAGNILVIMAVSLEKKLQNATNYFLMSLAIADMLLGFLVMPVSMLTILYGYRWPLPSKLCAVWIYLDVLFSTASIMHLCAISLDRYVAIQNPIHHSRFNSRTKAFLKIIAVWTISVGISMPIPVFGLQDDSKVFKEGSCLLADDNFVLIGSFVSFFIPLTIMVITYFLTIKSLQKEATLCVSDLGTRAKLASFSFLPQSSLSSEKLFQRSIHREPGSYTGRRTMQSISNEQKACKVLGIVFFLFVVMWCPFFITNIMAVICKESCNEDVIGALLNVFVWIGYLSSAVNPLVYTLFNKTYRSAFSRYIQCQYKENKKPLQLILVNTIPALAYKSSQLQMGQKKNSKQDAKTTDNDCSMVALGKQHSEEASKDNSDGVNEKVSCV
Chain of D(1A) dopamine receptor (P21728 whole entry): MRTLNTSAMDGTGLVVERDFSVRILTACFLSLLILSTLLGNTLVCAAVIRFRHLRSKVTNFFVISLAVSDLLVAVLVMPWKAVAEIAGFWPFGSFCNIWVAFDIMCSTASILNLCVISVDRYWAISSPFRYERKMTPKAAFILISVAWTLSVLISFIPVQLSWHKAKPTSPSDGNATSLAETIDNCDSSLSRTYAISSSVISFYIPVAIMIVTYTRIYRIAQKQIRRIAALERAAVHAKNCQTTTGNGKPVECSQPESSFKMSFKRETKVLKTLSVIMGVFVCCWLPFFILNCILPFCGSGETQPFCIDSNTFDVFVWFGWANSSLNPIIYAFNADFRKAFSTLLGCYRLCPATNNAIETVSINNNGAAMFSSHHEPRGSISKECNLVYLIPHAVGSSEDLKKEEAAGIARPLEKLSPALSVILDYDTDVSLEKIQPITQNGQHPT
T1 sequence (P34969 whole entry): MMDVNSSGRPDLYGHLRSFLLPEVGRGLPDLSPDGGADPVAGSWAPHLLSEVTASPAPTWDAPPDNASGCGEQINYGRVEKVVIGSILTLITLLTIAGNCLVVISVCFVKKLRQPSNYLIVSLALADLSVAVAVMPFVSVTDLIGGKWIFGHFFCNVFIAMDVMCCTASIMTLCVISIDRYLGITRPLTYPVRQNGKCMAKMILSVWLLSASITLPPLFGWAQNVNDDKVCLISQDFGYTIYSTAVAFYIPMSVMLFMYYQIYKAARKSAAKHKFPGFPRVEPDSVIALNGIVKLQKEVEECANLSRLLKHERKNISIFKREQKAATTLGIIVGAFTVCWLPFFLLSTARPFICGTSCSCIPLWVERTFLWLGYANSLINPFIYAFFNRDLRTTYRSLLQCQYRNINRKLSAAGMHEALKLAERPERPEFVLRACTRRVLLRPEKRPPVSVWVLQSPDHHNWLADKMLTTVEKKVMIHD
Chain of D(2) dopamine receptor (P14416 whole entry): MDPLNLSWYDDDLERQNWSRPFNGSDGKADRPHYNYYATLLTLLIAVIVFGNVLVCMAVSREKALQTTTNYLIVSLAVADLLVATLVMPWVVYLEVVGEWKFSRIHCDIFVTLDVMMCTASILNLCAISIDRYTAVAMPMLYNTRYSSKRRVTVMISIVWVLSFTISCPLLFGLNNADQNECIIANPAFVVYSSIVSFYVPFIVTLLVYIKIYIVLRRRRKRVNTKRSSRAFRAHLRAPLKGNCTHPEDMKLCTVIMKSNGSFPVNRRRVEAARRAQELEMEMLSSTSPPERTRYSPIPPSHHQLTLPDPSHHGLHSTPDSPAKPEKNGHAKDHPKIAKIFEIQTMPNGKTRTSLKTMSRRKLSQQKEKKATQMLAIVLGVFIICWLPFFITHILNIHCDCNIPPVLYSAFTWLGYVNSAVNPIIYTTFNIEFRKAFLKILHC
Chain of 5-hydroxytryptamine receptor 6 (P50406 whole entry): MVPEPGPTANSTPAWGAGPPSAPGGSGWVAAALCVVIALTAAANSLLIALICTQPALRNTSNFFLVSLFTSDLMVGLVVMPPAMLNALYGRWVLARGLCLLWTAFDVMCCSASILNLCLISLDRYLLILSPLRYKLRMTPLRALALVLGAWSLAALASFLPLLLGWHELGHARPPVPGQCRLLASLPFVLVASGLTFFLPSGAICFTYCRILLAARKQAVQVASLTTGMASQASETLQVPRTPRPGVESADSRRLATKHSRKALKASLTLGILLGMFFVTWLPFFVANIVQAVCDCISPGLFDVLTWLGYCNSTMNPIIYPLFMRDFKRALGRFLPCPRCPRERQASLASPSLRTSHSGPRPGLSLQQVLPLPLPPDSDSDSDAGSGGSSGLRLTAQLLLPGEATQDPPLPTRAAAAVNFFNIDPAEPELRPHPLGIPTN

Structure (SMILES)	Ki [1] [nM]	Activity [2] [%]	minimal effective dose [3] [mg/kg]	minimal effective dose [4] [mg/kg]	Ki [5] [nM]	Ki [6] [nM]	Ki [7] [nM]	Ki [8] [nM]	Ki [9] [nM]	Ki [10] [nM]	Ki [11] [nM]	Activity [12] [%]	Activity [13] [%]	Activity [14] [%]	bioavailability [15] [%]
O=C1Nc2ccccc2C1CCCCN1CCN(c2ccc(Cl)cc2)CC1 (stereo not given)	7	10	< 2.5	< 1	1800	17.5	690	580	42	2400	960	80	> 95		
O=C1Nc2ccc(F)cc2C1CCCCN1CCN(c2ccccc2)CC1 (stereo not given)	44	33	< 10		150	55	1500	1800	20	1900	330	40	> 95	5	
CCC1(CCCCN2CCN(c3ccc(Cl)cc3)CC2)C(=O)Nc2cc(F)ccc21 (stereo not given)	0.79	9	> 20	> 10	1610	19.4	358	187	71.3	3360	950		> 95	0	
O=C1Nc2ccc(Cl)c3c2C1(CCCCN1CC=C(c2ccc(Cl)cc2)CC1)CCC3 (stereo not given)															18
